Measured values taken from ChEMBL document CHEMBL1155196, “N-hydroxybenzimidazole inhibitors of the transcription factor LcrF in Yersinia: novel antivirulence agents” (J Med Chem, 2009).
Active and inactive are the calls of the source. The rule behind the calls is not given here.

Legend:
[1] = Inhibition of 6His-tagged Yersinia sp. LcrF binding to biotinylated double-stranded DNA by cell free-based chemiluminescence assay
Procedure, shortened: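 Biotinylated double-stranded DNA carrying LcrF sites (2 nM) captured on streptavidin plates and incubated with 6His-LcrF (20 nM) plus titrated inhibitor in Hepes/ammonium sulfate/KCl/EDTA buffer with 0.2% polysorbate 20 and 0.5% non-fat milk. After washing, anti-6His then HRP secondary antibody, chemiluminescence read-out. % inhibition against control wells, curve-fitted IC50; mostly mean of two independent experiments.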

[2] = tested on: J774.A1; assay: Cytotoxicity against mouse J774A1 cells assessed as LDH release at 50 ug/mL after 18 hrs by colorimetric assay; type: cell-based; details: j774.a1, 18 h
[3] = tested on: J774.A1; assay: Inhibition of Yersinia pseudotuberculosis YP3 pIB1 LcrF-mediated cytotoxicity against mouse J774A1 cells assessed as LDH release at 50 ug/mL after 18 hrs by colorimetric assay; type: cell-based; details: Yersinia pseudotuberculosis YPIII
Procedure, shortened: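 J774A.1 macrophages plated at 2 × 10^4 per well the day before. Y. pseudotuberculosis YPIIIpIB1 grown in 2-YT with 20 mM MgCl2 and 20 mM sodium oxalate, 90 min at 26 °C then 90 min at 37 °C. Infection at MOI 5–10 in DMEM, 2 h at 37 °C, 5% CO2. Gentamicin 50 μg/mL added, then ~18 h. Compound at 50 μg/mL in both culture and wells; vehicle DMSO/0.4% ethanolamine. LDH release measured colorimetrically, expressed as % of wild-type vehicle cytotoxicity.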

[4] = biological target: T1, HTH-type transcriptional regulator ExsA (Pseudomonas aeruginosa (strain ATCC 15692 / PAO1 / 1C / PRS 101 / LMG12228), UniProt P26993); assay: Inhibition of Pseudomonas aeruginosa ExsA binding to DNA
T1 sequence (P26993 whole entry): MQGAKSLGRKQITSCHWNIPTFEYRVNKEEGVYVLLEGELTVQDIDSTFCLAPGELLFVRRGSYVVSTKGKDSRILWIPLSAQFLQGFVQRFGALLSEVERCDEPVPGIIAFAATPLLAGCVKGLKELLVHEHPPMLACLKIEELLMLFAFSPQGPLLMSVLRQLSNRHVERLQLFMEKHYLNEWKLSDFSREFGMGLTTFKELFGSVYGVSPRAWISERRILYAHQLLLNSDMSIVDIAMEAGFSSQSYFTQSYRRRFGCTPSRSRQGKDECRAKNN
Procedure, shortened: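 ExsA-DNA binding run like the LcrF plate assay: immobilised biotinylated DNA, His-tagged regulator, titrated inhibitor, washing, anti-6His/HRP chemiluminescent detection, % inhibition against control wells, curve-fitted IC50.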

[5] = Inhibition of Salmonella sp. SlyA binding to DNA
Procedure, shortened: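 Same format as the LcrF ELISA-type assay. Biotinylated double-stranded DNA carrying the binding sequence was captured on streptavidin-coated wells with His-tagged SlyA and titrated inhibitor. Buffer was 20 mM Hepes, 10 mM ammonium sulfate, 30 mM KCl, 1 mM EDTA, 0.2% polysorbate 20 and 0.5% non-fat milk. After washing, bound complex was detected with anti-6His then HRP secondary and chemiluminescence. IC50 came from dose-response fits against control wells.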

[6] = tested on: Yersinia pseudotuberculosis; assay: Antimicrobial activity against Yersinia pseudotuberculosis after 18 to 24 hrs by CLSI microdilution test; type: functional
[7] = tested on: Staphylococcus aureus; assay: Antimicrobial activity against Staphylococcus aureus RN450 after 18 to 24 hrs by CLSI microdilution test; type: functional
[8] = tested on: Escherichia coli; assay: Antimicrobial activity against Escherichia coli ATCC 25922 after 18 to 24 hrs by CLSI microdilution test; type: functional

Compound | IC50 [1] | Activity [2] | also measured
COc1cc(NC(=O)/C=C/c2ccc(F)cc2)ccc1-c1nc2ccc([N+](=O)[O-])cc2n1O | 13.5 µM | Non-toxic | –
CN(C)c1cc2nc(-c3ccc(NC(=O)/C=C/c4ccc(F)cc4)cc3)n(O)c2cc1[N+](=O)[O-] | 66 µM | Non-toxic | –
O=C(CCc1ccc(F)cc1)Nc1ccc(-c2nc3ccc([N+](=O)[O-])cc3n2O)cc1 | > 53.5 µM | Non-toxic | –
O=C(/C=C/c1ccc(F)cc1)Nc1ccc(-c2nc3ccc(-n4cccn4)cc3n2O)cc1 | 53.7 µM | Non-toxic | –
CC(C)c1ccc(/C=C/C(=O)Nc2ccc(-c3nc4ccc([N+](=O)[O-])cc4n3O)cc2)cc1 | > 50.9 µM | Non-toxic | –
O=C(/C=C/c1ccc(F)cc1)Nc1ccc(-c2nc3ccc(C(=O)O)cc3n2O)cc1 | 38.5 µM | Non-toxic | –
O=C(/C=C/c1ccc(O)cc1)Nc1ccc(-c2nc3ccc([N+](=O)[O-])cc3n2O)cc1 | > 57 µM | Non-toxic | –
O=C(/C=C/c1ccc(F)cc1)Nc1ccc(-c2nc3cc(F)c([N+](=O)[O-])cc3n2O)cc1 | 26.6 µM | Non-toxic | –
O=C(/C=C/c1ccc(F)cc1)Nc1ccc(-c2nc3ccc([N+](=O)[O-])cc3n2O)cc1F | 20.7 µM | Non-toxic | –
COc1ccc(/C=C/C(=O)Nc2ccc(-c3nc4ccc([N+](=O)[O-])cc4n3O)cc2)c(OC)c1 | 38.5 µM | Non-toxic | –
N#Cc1ccc(/C=C/C(=O)Nc2ccc(-c3nc4ccc([N+](=O)[O-])cc4n3O)cc2)cc1 | 16.4 µM | Non-toxic | Activity [3]: Active
Cc1cc2nc(-c3ccc(NC(=O)/C=C/c4ccc(F)cc4)cc3)n(O)c2cc1[N+](=O)[O-] | 7.6 µM | Non-toxic | Activity [3]: Active; IC50 [4]: 6.7 µM; IC50 [5]: > 52 µM; MIC [6]: > 64 µg/mL; MIC [7]: > 64 µg/mL; MIC [8]: > 64 µg/mL
Cc1cc(-c2nc3ccc([N+](=O)[O-])cc3n2O)ccc1NC(=O)/C=C/c1ccc(F)cc1 | 25.3 µM | Non-toxic | –
O=C(/C=C/c1ccc(F)c(F)c1)Nc1ccc(-c2nc3ccc([N+](=O)[O-])cc3n2O)cc1 | 14.5 µM | Non-toxic | Activity [3]: Active
O=C(/C=C/c1ccc(F)cc1)Nc1ccc(-c2nc3ccc(C(F)(F)F)cc3n2O)cc1 | 59.7 µM | Non-toxic | –
O=C(/C=C/c1ccc(F)cc1)Nc1ccc(-c2nc3ccc(F)cc3n2O)cc1 | > 100 µM | Non-toxic | –
O=C(/C=C/c1ccc(F)cc1)Nc1ccc(-c2nc3ccccc3n2O)cc1 | > 100 µM | Non-toxic | –
O=C(/C=C/c1ccc(F)cc1)Nc1ccc(-c2nc3ccc([N+](=O)[O-])cc3n2O)c(F)c1 | 6.5 µM | Non-toxic | –
O=C(NCc1ccc(-c2nc3ccc([N+](=O)[O-])cc3n2O)cc1)c1ccc(F)cc1 | > 58.4 µM | Non-toxic | –
CN(C)c1ccc(/C=C/C(=O)Nc2ccc(-c3nc4ccc([N+](=O)[O-])cc4n3O)cc2)cc1 | 16.9 µM | Non-toxic | –
O=C(/C=C/c1ccc(F)cc1)Nc1ccc(-c2nc3ccc([N+](=O)[O-])cc3n2O)nc1 | 10.8 µM | Non-toxic | Activity [3]: inactive

Compound | IC50 [1] | Activity [2] | also measured
O=C(Cc1ccc(F)cc1)Nc1ccc(-c2nc3ccc([N+](=O)[O-])cc3n2O)cc1 | > 58.4 µM | Non-toxic | –
O=C(/C=C/c1ccc(F)cc1F)Nc1ccc(-c2nc3ccc([N+](=O)[O-])cc3n2O)cc1 | 5 µM | Non-toxic | –
CC(=O)c1ccc2nc(-c3ccc(NC(=O)/C=C/c4ccc(F)cc4)cc3)n(O)c2c1 | 39.4 µM | Non-toxic | –
N#Cc1ccc2nc(-c3ccc(NC(=O)/C=C/c4ccc(F)cc4)cc3)n(O)c2c1 | 8.3 µM | Non-toxic | –
O=C(Nc1ccc(-c2nc3ccc([N+](=O)[O-])cc3n2O)cc1)c1ccc(F)cc1 | 17.7 µM | Non-toxic | –
O=C(/C=C/c1ccccc1)Nc1ccc(-c2nc3ccc([N+](=O)[O-])cc3n2O)cc1 | 6.9 µM | Non-toxic | –
O=C(/C=C/c1ccc(F)cc1)Nc1ccc(-c2nc3ccc(Cl)cc3n2O)cc1 | > 100 µM | Non-toxic | –
CS(=O)(=O)c1ccc2nc(-c3ccc(NC(=O)/C=C/c4ccc(F)cc4)cc3)n(O)c2c1 | 87.4 µM | Non-toxic | –
O=C(/C=C/c1ccc(-n2cnnc2)cc1)Nc1ccc(-c2nc3ccc([N+](=O)[O-])cc3n2O)cc1 | 35.7 µM | Non-toxic | –
COc1ccccc1/C=C/C(=O)Nc1ccc(-c2nc3ccc([N+](=O)[O-])cc3n2O)cc1 | 20.9 µM | Non-toxic | –
Cc1ccc(/C=C/C(=O)Nc2ccc(-c3nc4ccc([N+](=O)[O-])cc4n3O)cc2)cc1 | 0.8 µM | Non-toxic | Activity [3]: inactive
O=C(/C=C/c1ccc(F)cc1)Nc1ccc(-c2nc3ccc(-n4ccnc4)cc3n2O)cc1 | 37.3 µM | Non-toxic | –
O=C(/C=C/c1ccc(C(F)(F)F)cc1)Nc1ccc(-c2nc3ccc([N+](=O)[O-])cc3n2O)cc1 | 6.4 µM | Non-toxic | –
O=C(/C=C/c1ccc(F)cc1)NCc1ccc(-c2nc3ccc([N+](=O)[O-])cc3n2O)cc1 | 14 µM | Non-toxic | –
CCOc1cc2nc(-c3ccc(NC(=O)/C=C/c4ccc(F)cc4)cc3)n(O)c2cc1[N+](=O)[O-] | 17.1 µM | Non-toxic | Activity [3]: Active
O=C(/C=C/c1ccc(-c2c[nH]cn2)cc1)Nc1ccc(-c2nc3ccc([N+](=O)[O-])cc3n2O)cc1 | > 44.8 µM | Non-toxic | –
O=C(/C=C/c1ccc(F)cc1)Nc1ccc(-c2nc3ccc([N+](=O)[O-])cc3n2O)cc1 | 3.9 µM | Non-toxic | Activity [3]: Active; IC50 [4]: 3.5 µM; IC50 [5]: > 53.8 µM; MIC [6]: > 64 µg/mL; MIC [7]: > 64 µg/mL; MIC [8]: > 64 µg/mL
O=C(/C=C/c1ccc(F)cc1)Nc1ccc(-c2nc3ccc([N+](=O)[O-])cc3n2O)cn1 | 7.4 µM | Non-toxic | –
O=C(/C=C/c1ccc(F)cc1)Nc1ccc(-c2nc3ccncc3n2O)cc1 | > 54.8 µM | Non-toxic | –
COc1ccc(/C=C/C(=O)Nc2ccc(-c3nc4ccc([N+](=O)[O-])cc4n3O)cc2)cc1 | 8 µM | Non-toxic | Activity [3]: Active; IC50 [4]: 5.9 µM; IC50 [5]: > 55.2 µM; MIC [6]: > 64 µg/mL; MIC [7]: > 64 µg/mL; MIC [8]: > 64 µg/mL
